Assay results taken from ChEMBL document CHEMBL1124636, “3,4-Dihydro-2H-1-benzopyran-2-carboxylic acids and related compounds as leukotriene antagonists” (J Med Chem, 1989).
One block for each compound: values may come before it. Active and inactive are the calls of the source. The rule behind the calls is not given here.

How the values were obtained:
Cavia porcellus [1] = experiment: In vivo guinea pig bronchoconstriction against leukotriene C4 when administered a compound dose (mg/kg) intravenously; format: functional; details: Lung, iv, read-out: ID50 (the source's name)
Cavia porcellus [2] = species on record: Cavia porcellus; experiment: In vitro activity to inhibit leukotriene D4 induced contraction of guinea pig trachea; format: functional; details: read-out: pA2 (converted)
How it was run: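 Guinea pig tracheal smooth muscle contracted by LTD4; pA2 and Schild slope reported.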

Cavia porcellus [3] = experiment: Duration of action of leukotriene D4 as time for inhibition to decrease to 40%, when compound was administered at a concentration of 1%, for 5 min by aerosol; format: ADME, organism-based; details: guinea pig, in vivo, inhaled_or_intranasal
How it was run: (§1)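 Aerosol guinea pig bronchoconstriction with LTD4 challenge; drug given as 1% nebulized solution for 5 min. Duration taken as time for inhibition to fall to 40%.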

Cavia porcellus [4] = experiment: (§2) Duration of action of leukotriene E4 as time for inhibition to decrease to 40%, compound administered at a concentration of 1%,for 5 min by aerosol; format: ADME, organism-based; details: guinea pig, in vivo, inhaled_or_intranasal
How it was run: (§3)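 Aerosol guinea pig bronchoconstriction with LTE4 challenge; drug given as 1% nebulized solution for 5 min. Duration taken as time for inhibition to fall to 40%.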

Cavia porcellus [5] = experiment: Inhibitory activity to inhibit arachidonic acid induced bronchoconstriction (when administered at a concentration of 1%, by aerosol); Not active; format: functional, organism-based
Cavia porcellus [6] = species on record: Cavia porcellus; experiment: In vitro activity to inhibit SRS-A induced contraction of guinea pig ileum
Cavia porcellus [7] = experiment: Activity against platelet activating factor in guinea pig (when administered at a concentration of 1%, by aerosol); Not active; format: functional, organism-based
Cavia porcellus [8] = experiment: Activity against histamine induced bronchoconstriction in guinea pig, no significant inhibition when compound dose (10 mg/kg) given intravenously; Not active.; format: functional, organism-based
Cavia porcellus [9] = experiment: In vivo guinea pig bronchoconstriction against leukotriene C4 when administered at a concentration of 1%, by aerosol; NS means no significant inhibition.; format: functional, organism-based; details: Lung
[10] = biological target: Dual specificity calcium/calmodulin-dependent 3',5'-cyclic nucleotide phosphodiesterase 1A (Bos taurus, UniProt P14100); experiment: Inhibition of bovine heart Phosphodiesterase 1A
Dual specificity calcium/calmodulin-dependent 3',5'-cyclic nucleotide phosphodiesterase 1A, sequence (P14100 whole entry): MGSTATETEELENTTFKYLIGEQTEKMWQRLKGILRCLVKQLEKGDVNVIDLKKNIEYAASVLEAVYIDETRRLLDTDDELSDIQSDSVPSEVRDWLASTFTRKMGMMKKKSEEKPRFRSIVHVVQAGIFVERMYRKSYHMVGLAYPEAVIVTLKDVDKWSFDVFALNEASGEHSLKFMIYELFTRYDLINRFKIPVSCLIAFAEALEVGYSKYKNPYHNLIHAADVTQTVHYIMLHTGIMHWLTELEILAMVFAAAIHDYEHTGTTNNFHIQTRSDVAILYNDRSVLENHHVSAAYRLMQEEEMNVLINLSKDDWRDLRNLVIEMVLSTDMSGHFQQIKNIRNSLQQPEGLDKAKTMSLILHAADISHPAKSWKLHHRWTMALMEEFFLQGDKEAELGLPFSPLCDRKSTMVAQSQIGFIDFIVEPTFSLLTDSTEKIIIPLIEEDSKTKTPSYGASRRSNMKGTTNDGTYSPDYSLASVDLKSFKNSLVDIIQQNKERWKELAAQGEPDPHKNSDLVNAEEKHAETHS

Cavia porcellus [11] = experiment: Inhibition of leukotriene D4 induced bronchoconstriction in anesthetized guinea pigs after intravenous administration at a dose of 10 mg/kg; format: functional
How it was run: (§4)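 Male Hartley guinea pigs, 400–600 g, urethane 2 g/kg ip, jugular cannula, propranolol 0.1 mg/kg iv 5 min before challenge, succinylcholine 1.2 mg/kg iv, ventilated. Vehicle or drug iv 30 s before LTD4 25 µg/kg iv; tracheal pressure change.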

Cavia porcellus [12] = experiment: Time taken for inhibition of antigen induced bronchoconstriction in guinea pig to decrease to 40%, compound administered at a concentration of 1%, for 5 min by aerosol; format: organism-based; details: in vivo, inhaled_or_intranasal
How it was run: (§5)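 Aerosol guinea pig bronchoconstriction with antigen challenge; drug given as 1% nebulized solution for 5 min. Duration taken as time for inhibition to fall to 40%.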

Cavia porcellus [13] = experiment: (§6) Duration of action of leukotriene D4 as time for inhibition to decrease to 40%, compound was administered at a dose of 10 mg/kg; format: ADME, organism-based; design: dose 10 mg/kg; details: guinea pig, in vivo
How it was run: (§7)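 Intravenous guinea pig bronchoconstriction with LTD4 challenge; drug 10 mg/kg iv. Duration taken as time for inhibition to fall to 40%.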

Cavia porcellus [14] = experiment: (§8) Inhibition of leukotriene D4 induced bronchoconstriction in anesthetized guinea pigs after aerosol administration as 1% solution; format: functional, organism-based
How it was run: (§9)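 Guinea pigs given propranolol 0.1 mg/kg iv 5 min before 5-min ultrasonic nebulizer exposure to aqueous, NaOH-neutralized drug (% w/v) or distilled water, breathing spontaneously. LTD4 50 µg/kg iv 30 s after exposure; tracheal pressure change.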

Cavia porcellus [15] = experiment: In vivo guinea pig bronchoconstriction against leukotriene B4 (when administered at a concentration of 1%, by aerosol); Not active; details: Lung
Cavia porcellus [16] = experiment: Activity against platelet activating factor in guinea pig, no significant inhibition when compound dose (10 mg/kg) given intravenously; Not active.; format: functional, organism-based
Cavia porcellus [17] = experiment: Inhibition of leukotriene D4 induced bronchoconstriction in anesthetized guinea pigs after intravenous administration; format: functional; details: read-out: ID50 (the source's name); how it was run: as §4
Cavia porcellus [18] = experiment: Activity against histamine induced bronchoconstriction in guinea pig (when administered at a concentration of 1%, by aerosol); Not active; format: functional, organism-based
Cavia porcellus [19] = experiment: (§10) Duration of action of leukotriene E4 as time for inhibition to decrease to 40%, compound was administered at a dose of 10 mg/kg; format: ADME, organism-based; design: dose 10 mg/kg; details: guinea pig, in vivo
How it was run: (§11)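 Intravenous guinea pig bronchoconstriction with LTE4 challenge; drug 10 mg/kg iv. Duration taken as time for inhibition to fall to 40%.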

Cavia porcellus [20] = experiment: as §8; format: functional; how it was run: as §9
Cavia porcellus [21] = experiment: In vivo guinea pig bronchoconstriction against leukotriene E4 when administered a compound dose(mg/kg) intravenously; format: functional; details: Lung, iv, read-out: ID50 (the source's name)
Cavia porcellus [22] = experiment: In vivo guinea pig bronchoconstriction against leukotriene D4 when administered a compound dose (mg/kg) intravenously; format: functional; details: Lung, iv, read-out: ID50 (the source's name); how it was run: as §4
Cavia porcellus [23] = experiment: as §6; format: functional; how it was run: as §7
[24] = Inhibitory activity to inhibit Inophore-induced arachidonic acid metabolism (inhibition of PGE-2 formation) in rat; format: functional
How it was run: (§12)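 Rat peritoneal macrophages adhered 90 min at 37 °C, labeled with [14C]arachidonic acid 90 min, washed. Compound 30 min at 37 °C, then A23187 0.5 µM for 20 min. LTB4 and PGE2 in medium by radioimmunoassay.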

Cavia porcellus [25] = experiment: Activity against platelet activating factor in guinea pig, no significant inhibition when compound dose (10 mg/kg) given intravenously; NA means inactive; format: functional, organism-based
Cavia porcellus [26] = species on record: Cavia porcellus; experiment: Inhibitory activity to inhibit antigen induced bronchoconstriction in guinea pig; format: functional
Cavia porcellus [27] = experiment: Duration of action of leukotriene D4 as time for inhibition to decrease to 40%, compound was administered at a concentration 1%, for 5 min by aerosol; format: functional; how it was run: as §1
[28] = biological target: T1, Cysteinyl leukotriene receptor 1 (Cavia porcellus) (UniProt Q2NNR5); experiment: Inhibitory activity of compound to block binding of [3H]leukotriene D4 to Cysteinyl L-Cysteinyl leukotriene D4 receptor sites in homogenized guinea pig lung at 10 uM
T1 sequence (whole entry): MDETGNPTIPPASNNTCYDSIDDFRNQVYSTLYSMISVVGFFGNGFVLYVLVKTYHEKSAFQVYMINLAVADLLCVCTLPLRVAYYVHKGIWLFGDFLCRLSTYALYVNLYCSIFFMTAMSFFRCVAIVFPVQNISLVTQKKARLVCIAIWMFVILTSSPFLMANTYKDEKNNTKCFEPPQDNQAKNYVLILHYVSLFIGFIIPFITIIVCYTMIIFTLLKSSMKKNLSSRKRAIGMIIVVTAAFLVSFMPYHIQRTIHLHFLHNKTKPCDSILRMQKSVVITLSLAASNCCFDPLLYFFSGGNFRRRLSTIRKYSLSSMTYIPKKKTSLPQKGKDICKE
How it was run: (§13)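 Lung from male Hartley guinea pigs (400–500 g), homogenized in sucrose/Tris pH 7.5 with protease inhibitors; 30000g membrane pellet in 10 mM PIPES pH 7.5, 50 mM NaCl. Binding: Tyrode, 0.1% BSA, 1 mM glycine, 1 mM cysteine, 3.5 nM [3H]LTD4, 100–200 µg protein, 20 °C, 30 min; glass-fiber filtration. Nonspecific with 10^-6 M LTD4. Triplicate screen at 10 µM; IC50 by linear regression.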

[29] = biological target: T2, Cysteinyl leukotriene receptor 1 (Cavia porcellus, UniProt Q2NNR5); experiment: Inhibitory activity of compound to block binding of [3H]leukotriene D4 to Cysteinyl leukotriene D4 receptor sites in homogenized guinea pig lung; how it was run: as §13
T2 sequence (Q2NNR5 whole entry): T1 sequence (whole entry)

Cavia porcellus [30] = species on record: Cavia porcellus; experiment: Activity against platelet activating factor in guinea pig, no significant inhibition at concentration of 1% by aerosol; NA means inactive; format: functional, organism-based
Cavia porcellus [31] = experiment: Activity against histamine induced bronchoconstriction in guinea pig, no significant inhibition when compound dose (10 mg/kg) given intravenously; NA means inactive; format: functional, organism-based
Cavia porcellus [32] = experiment: Time taken for inhibition of antigen induced bronchoconstriction in guinea pig to decrease to 40%, compound was administered at a concentration of 1%, for 5 min by aerosol; format: functional; how it was run: as §5
Cavia porcellus [33] = experiment: as §10; format: functional; how it was run: as §11
Rattus norvegicus = species on record: Rattus norvegicus; experiment: Inhibitory activity to inhibit Inophore-induced arachidonic acid metabolism (inhibition of LTB4 formation) in rat; format: functional, organism-based; how it was run: as §12
Cavia porcellus [34] = experiment: as §2; format: functional; how it was run: as §3
Cavia porcellus [35] = species on record: Cavia porcellus; experiment: Activity against histamine induced bronchoconstriction in guinea pig, no significant inhibition at concentration of 1% by aerosol; NA means inactive; format: functional, organism-based
[36] = biological target: T1, Cysteinyl leukotriene receptor 1 (Cavia porcellus); experiment: (§14) Inhibition of leukotriene D4 induced bronchoconstriction in anesthetized guinea pigs after intravenous administration at a dose of 1 mg/kg; format: organism-based; design: dose 1 mg/kg
[37] = biological target: T1, Cysteinyl leukotriene receptor 1 (Cavia porcellus); experiment: Inhibitory activity of compound to block binding of radiolabeled leukotriene D4 to receptor sites in homogenized guinea pig lung at 10 uM; how it was run: as §13
[38] = tested on: Cysteinyl leukotriene receptor 1 (Cavia porcellus); experiment: Inhibitory activity of compound to block binding of radiolabeled Cysteinyl leukotriene D4 receptor sites in homogenized guinea pig lung at 10 uM
Cavia porcellus [39] = experiment: as §14; format: functional
[40] = tested on: Cysteinyl leukotriene receptor (Cavia porcellus); experiment: Inhibitory activity to block binding of [3H]leukotriene D4 to LTD4 receptor sites in homogenized guinea pig lung at 10 uM

SMILES: CCCc1c(OCC(O)COc2ccc3c(=O)cc(C(=O)O)oc3c2CCC)ccc(C(C)=O)c1O (stereo not drawn) [FPL-55712]
ED50 (Cavia porcellus [1]): 6 mg/kg | Kb (Cavia porcellus [2]): 1000 nM | Duration (Cavia porcellus [3]): 60 min | Duration (Cavia porcellus [4]): 50 min | inhibition (Cavia porcellus [5]): inactive | IC50 (Cavia porcellus [6]): 50 nM | inhibition (Cavia porcellus [7]): inactive | inhibition (Cavia porcellus [8]): inactive | inhibition (Cavia porcellus [9]): inactive | IC50 [10]: 40 µM | inhibition in vivo at 10 mg/kg (Cavia porcellus [11]): 92% | Duration (Cavia porcellus [12]): 270 min | Duration (Cavia porcellus [13]): 6 min | IC50 (Cavia porcellus [14]): 0.5 % conc | inhibition (Cavia porcellus [15]): inactive | inhibition (Cavia porcellus [16]): inactive | ED50 (Cavia porcellus [17]): 2 mg/kg | inhibition (Cavia porcellus [18]): inactive | Duration (Cavia porcellus [19]): 6 min | Inhibition (Cavia porcellus [20]): 64% | ED50 (Cavia porcellus [21]): 1 mg/kg | ED50 (Cavia porcellus [22]): 2 mg/kg

IC50 [24]: 7 µM | inhibition [28]: 70% | IC50 (Cavia porcellus [6]): 60 nM | IC50 [29]: 4 µM | IC50 [10]: 36 µM | IC50 (Cavia porcellus [14]): 0.007 % conc | IC50 (Rattus norvegicus): 4 µM
SMILES: CCCc1c(OCCCCCOc2cc3c(cc2C(C)=O)CCC(C(=O)O)O3)ccc(C(C)=O)c1O (stereo not drawn) [ABLUKAST]
ED50 (Cavia porcellus [1]): 3 mg/kg | Duration (Cavia porcellus [23]): 40 min | inhibition (Cavia porcellus [25]): inactive | Kb (Cavia porcellus [2]): 251 nM | Inhibition (Cavia porcellus [26]): 0.027% | Duration (Cavia porcellus [27]): 150 min | inhibition in vivo at 10 mg/kg (Cavia porcellus [11]): 93% | inhibition (Cavia porcellus [30]): inactive | inhibition (Cavia porcellus [31]): inactive | ED50 (Cavia porcellus [17]): 5 mg/kg | Duration (Cavia porcellus [32]): 250 min | Duration (Cavia porcellus [33]): 40 min | Duration (Cavia porcellus [34]): 90 min | Inhibition (Cavia porcellus [20]): 89% | ED50 (Cavia porcellus [21]): 1 mg/kg | ED50 (Cavia porcellus [22]): 5 mg/kg | inhibition (Cavia porcellus [35]): inactive

inhibition [36]: 0% | inhibition [37]: 0%
SMILES: CCCc1c(OCCCCCOc2cc3c(cc2C(C)=O)CCC(C(=O)O)O3)ccc(C=O)c1O (stereo not drawn)

inhibition [37]: 39% | inhibition [38]: 39%
SMILES: CCCc1c(OCCCCCCCOc2cc3c(cc2C(C)=O)CCC(C(=O)O)O3)ccc(C(C)=O)c1O (stereo not drawn)
Inhibition (Cavia porcellus [20]): 44%

inhibition [40]: 60%
SMILES: CCCc1c(OCCCCCOc2cc3c(cc2C(C)=O)CCC(c2nnn[nH]2)O3)ccc(C(C)=O)c1O (stereo not drawn)
inhibition in vivo at 1 mg/kg (Cavia porcellus [39]): 0%
